Laboratory results taken from ChEMBL document CHEMBL1177847, “Combating oxidative stress in epilepsy: design, synthesis, quantum chemical studies and anticonvulsant evaluation of 1-(substituted benzylidene/ethylidene)-4-(naphthalen-1-yl)semicarbazides” (Eur J Med Chem, 2010).
The source made the active and inactive calls. The rule behind the calls is not given here.

How the values were obtained:
[1] = test system: Mus musculus; assay: Neurotoxicity in ip dosed Swiss albino mouse assessed as minimum dose required to cause impair in motor coordination after 4 hrs by rotarod test; format: toxicity, organism-based; conditions: in vivo
Procedure, shortened: (§1)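 Rotarod motor-impairment test in male Swiss albino mice dosed i.p. at 30, 100 or 300 mg/kg in 5% gum acacia/water. Mice that fell off the rotating rod within 30 s during pretraining were excluded. The dose at which animals fell off was recorded at 0.5 and 4 h.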

[2] = test system: Mus musculus; assay: Anticonvulsant activity against maximal electroshock-induced seizures in ip dosed Swiss albino mouse assessed as minimum effective dose after 0.5 hrs; format: functional; conditions: read-out: MED
Procedure, shortened: (§2)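 Male Swiss albino mice (18–25 g) received the compound suspended in 5% gum acacia/water, i.p. at 30, 100 and 300 mg/kg (one to four animals per dose). Maximal electroshock was applied at 0.5 and 4 h. Protection meant abolition of the hind limb tonic extensor component. The lowest dose protecting half or more of the mice was recorded.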

[3] = test system: Mus musculus; assay: Anticonvulsant activity against maximal electroshock-induced seizures in ip dosed Swiss albino mouse assessed as minimum effective dose after 4 hrs; format: functional; conditions: read-out: MED; procedure, shortened: as §2
[4] = test system: Mus musculus; assay: Anticonvulsant activity against subcutaneous pentylenetetrazole-induced seizures in ip dosed Swiss albino mouse assessed as minimum effective dose after 0.5 hrs; format: functional; conditions: read-out: MED
Procedure, shortened: (§3)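 Male Swiss albino mice (18–25 g) were dosed i.p. with the compound in 5% gum acacia/water at 30, 100 or 300 mg/kg. Thirty minutes later they received PTZ 85 mg/kg (CD97) and were watched for seizures over 4 h. Readings at 0.5 and 4 h gave the lowest dose active in half or more of the animals. Myoclonic jerks were noted separately.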

[5] = test system: Mus musculus; assay: Anticonvulsant activity against subcutaneous pentylenetetrazole-induced seizures in ip dosed Swiss albino mouse assessed as minimum effective dose after 4 hrs; format: functional; conditions: read-out: MED; procedure, shortened: as §3
[6] = test system: Mus musculus; assay: Neurotoxicity in ip dosed Swiss albino mouse assessed as minimum dose required to cause impair in motor coordination after 0.5 hrs by rotarod test; format: toxicity, organism-based; conditions: in vivo; procedure, shortened: as §1
[7] = test system: Mus musculus; assay: Anticonvulsant activity against subcutaneous pentylenetetrazole-induced seizures in Swiss albino mouse at 300 mg/kg, ip after 0.5 hrs; format: functional, organism-based; design: dose 300 mg/kg; procedure, shortened: as §3
[8] = test system: Mus musculus; assay: Anticonvulsant activity against subcutaneous pentylenetetrazole-induced seizures in Swiss albino mouse at 300 mg/kg, ip after 4 hrs; format: functional, organism-based; design: dose 300 mg/kg; procedure, shortened: as §3
[9] = test system: Mus musculus; assay: Neurotoxicity in ip dosed Swiss albino mouse assessed as impair in motor coordination at 300 mg/kg, ip after 4 hrs by rotarod test; format: toxicity, organism-based; design: dose 300 mg/kg, route intraperitoneal; conditions: in vivo; procedure, shortened: as §1
[10] = test system: Mus musculus; assay: Reduction of lipid peroxidation in subcutaneous pentylenetetrazole treated Swiss albino mouse brain assessed reduction of malondialdehyde level per mg of protein at 100 mg/kg, ip after 4 hrs by TBARS assay; format: functional; conditions: route intraperitoneal
Procedure, shortened: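 PTZ-treated mice were dosed at 100 mg/kg i.p. and decapitated 4 h after the last injection. Brains were homogenized in four volumes of ice-cold 50 mM Tris-HCl, pH 7.4, and spun at 3000 × g for 15 min. TBARS in the supernatant was read at 532 nm in the upper organic layer and expressed as nmol MDA/mg protein. n = 6, mean ± S.E.M.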

[11] = test system: Mus musculus; assay: Restoration of GSH level in subcutaneous pentylenetetrazole treated Swiss albino mouse brain assessed per gram of tissue at 100 mg/kg, ip after 4 hrs; format: functional; conditions: route intraperitoneal
Procedure, shortened: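 Brains were taken from PTZ-treated mice 4 h after 100 mg/kg i.p. dosing. Tissue was deproteinized with an equal volume of 10% TCA for 2 h at 4 °C and centrifuged at 2000 g for 15 min. The supernatant was mixed with 0.4 M Tris (pH 8.9) containing 0.02 M EDTA, and 0.01 M DTNB was added before spectrophotometric reading. n = 6.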

[12] = test system: Mus musculus; assay: Restoration of SOD activity in subcutaneous pentylenetetrazole treated Swiss albino mouse brain assessed per mg of protein at 100 mg/kg, ip after 4 hrs; format: functional; conditions: route intraperitoneal
Procedure, shortened: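 The ethanol phase of an ethanol/chloroform (5:3) extract of brain supernatant was used, from PTZ-treated mice 4 h after 100 mg/kg i.p. Superoxide was generated by xanthine–xanthine oxidase at pH 10.2 with NBT, 20 min at 25 °C. The reaction was stopped with CuCl2 and read at 560 nm. One unit gives 50% inhibition of NBT reduction; results are expressed as U/mg protein. n = 6.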

[13] = test system: Mus musculus; assay: Restoration of GSH peroxidase activity in subcutaneous pentylenetetrazole treated Swiss albino mouse brain assessed per mg of protein at 100 mg/kg, ip after 4 hrs; format: functional; conditions: route intraperitoneal
Procedure, shortened: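 Brain homogenate came from PTZ-treated mice 4 h after 100 mg/kg i.p. dosing, using the 10500 × g supernatant. Samples were equilibrated 5 min at 25 °C, started with H2O2, and A340 was followed for 5 min. n = 6.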

[14] = test system: Mus musculus; assay: Anticonvulsant activity against maximal electroshock-induced seizures in Swiss albino mouse at 300 mg/kg, ip after 0.5 hrs; format: functional, organism-based; design: dose 300 mg/kg; procedure, shortened: as §2
[15] = test system: Mus musculus; assay: Anticonvulsant activity against maximal electroshock-induced seizures in Swiss albino mouse at 300 mg/kg, ip after 4 hrs; format: functional, organism-based; design: dose 300 mg/kg; procedure, shortened: as §2
[16] = test system: Mus musculus; assay: Neurotoxicity in ip dosed Swiss albino mouse assessed as impair in motor coordination at 300 mg/kg, ip after 0.5 hrs by rotarod test; format: toxicity, organism-based; design: dose 300 mg/kg, route intraperitoneal; conditions: in vivo; procedure, shortened: as §1
[17] = test system: Mus musculus; assay: Toxicity in subcutaneous pentylenetetrazole-induced Swiss albino mouse assessed as myoclonic jerks at 100 mg/kg, ip after 0.5 hrs; format: organism-based; design: dose 100 mg/kg; procedure, shortened: as §3
[18] = test system: Mus musculus; assay: Toxicity in subcutaneous pentylenetetrazole-induced Swiss albino mouse assessed as myoclonic jerks at 300 mg/kg, ip after 0.5 hrs; format: organism-based; design: dose 300 mg/kg; procedure, shortened: as §3
[19] = test system: Mus musculus; assay: Toxicity in subcutaneous pentylenetetrazole-induced Swiss albino mouse assessed as death at 30 to 300 mg/kg, ip after 0.5 hrs; format: organism-based; design: dose 30-300 mg/kg
Procedure, shortened: (§4)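 Male Swiss albino mice (18–25 g) given compound suspended in 5% gum acacia/water, i.p. at 30, 100 or 300 mg/kg, one to four animals per dose. PTZ at 85 mg/kg was injected 30 min after compound. Animals were examined 0.5 and 4 h after administration, and death following tonic extension was noted. The maximum dose was 300 mg/kg.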

[20] = test system: Rattus norvegicus; assay: Anticonvulsant activity against subcutaneous pentylenetetrazole-induced seizures in Wistar albino rat at 50 mg/kg, ip after 2 hrs; format: functional
[21] = test system: Mus musculus; assay: Toxicity in subcutaneous pentylenetetrazole-induced Swiss albino mouse assessed as death at 30 to 300 mg/kg, ip after 4 hrs; format: organism-based; design: dose 30-300 mg/kg; procedure, shortened: as §4

Structure (SMILES)	Activity [1] [mg/kg]	minimal effective dose [2] [mg/kg]	minimal effective dose [3] [mg/kg]	minimal effective dose [4] [mg/kg]	Activity [6] [mg/kg]	Activity [8]	Activity [9]	Activity [14]	Activity [15]	Activity [16]	further results
NC(=O)N1c2ccccc2C=Cc2ccccc21 [CARBAMAZEPINE]	300	30	100	100	100						minimal effective dose [5]: 300 mg/kg
O=C1NC(=O)C(c2ccccc2)(c2ccccc2)N1 [PHENYTOIN]	100	30	30		100	inactive					Activity [7]: inactive
CCCC(CCC)C(=O)O [VALPROIC ACID]				300		inactive	Non-toxic	inactive	inactive	Non-toxic	Activity [10]: 1.96 nmol; Activity [11]: 22.14 µg; Activity [12]: 1.82 U; Activity [13]: 2.19 U
COc1cccc(/C=N/NC(=O)Nc2cccc3ccccc23)c1			300	100	100	inactive	Non-toxic	inactive			
CN(C)c1ccc(/C=N/NC(=O)Nc2cccc3ccccc23)cc1	100	100	100		100						Activity [17]: Toxic; minimal effective dose [5]: 300 mg/kg
C/C(=N\NC(=O)Nc1cccc2ccccc12)c1ccc(Cl)cc1Cl	300		300					inactive		Non-toxic	Activity [18]: Toxic; minimal effective dose [5]: 300 mg/kg
O=C(N/N=C/c1ccc(Cl)cc1Cl)Nc1cccc2ccccc12	300	100	100	300						Non-toxic	Activity [10]: 2.78 nmol; Activity [11]: 21.35 µg; Activity [12]: 1.69 U; Activity [13]: 1.65 U; minimal effective dose [5]: 300 mg/kg
C/C(=N\NC(=O)Nc1cccc2ccccc12)c1ccccc1		300			100	inactive	Non-toxic		inactive		Activity [7]: inactive
COc1ccc(/C=N/NC(=O)Nc2cccc3ccccc23)cc1		300			300	inactive	Non-toxic		inactive		Activity [19]: Toxic
COc1ccc(OC)c(/C=N/NC(=O)Nc2cccc3ccccc23)c1			300	300	300	inactive	Non-toxic	inactive			
O=C(N/N=C/c1ccccc1[N+](=O)[O-])Nc1cccc2ccccc12			300	300	300	inactive	Non-toxic	inactive			
O=C(N/N=C/c1ccccc1)Nc1cccc2ccccc12	100	300			100	inactive			inactive		Activity [19]: Toxic
COc1ccc(/C=N/NC(=O)Nc2cccc3ccccc23)cc1OC		100	100	100			Non-toxic			Non-toxic	Activity [20]: inactive; Activity [10]: 2.53 nmol; Activity [11]: 18.51 µg; Activity [12]: 1.45 U; Activity [13]: 1.62 U; minimal effective dose [5]: 300 mg/kg
O=C(N/N=C/c1ccccc1O)Nc1cccc2ccccc12	300			300	300			inactive	inactive		Activity [21]: Toxic
C/C(=N\NC(=O)Nc1cccc2ccccc12)c1ccc(C)cc1	300			300	300	inactive		inactive	inactive		
O=C(N/N=C/c1ccc(F)cc1)Nc1cccc2ccccc12	100		300	300				inactive		Non-toxic	Activity [21]: Toxic
CCC1(C)CC(=O)NC1=O (stereo unspecified) [ETHOSUXIMIDE]				300		inactive	Non-toxic	inactive	inactive	Non-toxic	
O=C(N/N=C/c1ccccc1Cl)Nc1cccc2ccccc12	300			300		inactive		inactive	inactive	Non-toxic	
O=C(N/N=C/c1ccc([N+](=O)[O-])cc1)Nc1cccc2ccccc12	300	300	300							Non-toxic	Activity [17]: Toxic; Activity [10]: 3.39 nmol; Activity [11]: 16.76 µg; Activity [12]: 1.73 U; Activity [13]: 1.47 U; minimal effective dose [5]: 300 mg/kg
O=C(N/N=C/c1ccc(Br)cc1)Nc1cccc2ccccc12	300	300	300	300	300	inactive					
O=C(N/N=C/c1ccc(Cl)cc1)Nc1cccc2ccccc12			300	300	300	inactive	Non-toxic	inactive			
O=C(N/N=C/c1ccc(O)cc1)Nc1cccc2ccccc12	300	100			100	inactive			inactive		Activity [7]: inactive
C/C(=N\NC(=O)Nc1cccc2ccccc12)c1ccc(Cl)cc1			300	300	300	inactive	Non-toxic	inactive			
COc1cc(/C=N/NC(=O)Nc2cccc3ccccc23)ccc1O	100	300		300	100	inactive			inactive		
